Xi reactivation: activators of inactive X chromosome reactivation, primary screen, imaging, XiGFP fibroblasts, GFP high-content imaging, set 2; activation, % at 7.58 µM; 360,000 tested, 0.055% active; XiGFP mouse fibroblasts, % GFP-positive cells imaging, 3 d; cells co-treated with 5-aza-dC sensitizer; scaled so ellipticine positive control = 100%; AID 743238, 2013;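 active = mean normalized replicate activation at least 10% and every replicate at or above 10%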;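 also: 0% = median of on-plate neutral control wells and 100% = ellipticine 6 µM median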
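Assay system: SV40-immortalized XiGFP fibroblast cells, line 68-5-11; buffer or medium: DMEM plus 5-aza-dC sensitizer; compound: one concentration, pinned; timing: compounds 3 days, fix/stain 15 min at room temperature; benchmarks: positive control ellipticine, 6 µM final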
FXN GAA850 act: FXN promoter activators, primary screen, cell-based, luciferase luminescence, HEK293 lucGAA850; 360,000 tested, 0.56% active; activation, % at 6 µM; HEK293 lucGAA850 FXN promoter luciferase reporter, 24 h; percent of 10 µM SAHA response;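 active = activation above the average of all compounds screened plus 3 SD, cutoff fixed separately per campaign, cut at about 7.5% in these data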;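 also: 0% = DMSO wells and 100% = 10 µM SAHA wells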
GSIS activator: GLuc luminescence reporter in INS-1E cells, primary screen for activators of glucose-dependent secretion of insulin; 370,000 tested, 0.61% active; INS-1E GLuc reporter insulin secretion, 2-3 h; activation, % at 16.6 µM; AID 743287, 2014;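 active = lowest replicate activation of at least 40%, so every replicate reaches that level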;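 also: 0% = median of neutral control wells and 100% = median of IBMX positive control wells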
CaV13 FRET inh: Primary screen for inhibitors of IQ motif and Ca2+-dependent inactivation inhibitor domain binding in CACNA1D, Förster resonance energy transfer in living cells, …; HEK cells, CFP/YFP FRET ICDI-IQ, plate reader, 10 min; percent FRET-ratio fall versus neutral wells; inhibition, % at 12.3 µM; 340,000 tested, 0.098% active; AID 743397;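 active = mean replicate inhibition of at least 30% and at least 1% of replicates passing that level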;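 also: 0% = median of the neutral control wells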
* = called active by the depositor; . = not tested or not shown. The list is not random: actives were taken first. Their share in the collection is about 1%.

SMILES	Xi reactivation	FXN GAA850 act	GSIS activator	CaV13 FRET inh
C=CS(=O)(=O)c1ccc(Oc2ccc(S(=O)(=O)C=C)cc2)cc1	0	-14	83*	-5
Cc1cc(-n2c(SCC(=O)Nc3ccc(F)c(F)c3)nc3n[nH]c(C)c3c2=N)ccc1Cl	0	-4	250*	-2
C[C@H]1c2cccc(O)c2C(O)=C2C(=O)[C@]3(O)C(O)=C(C(N)=O)C(=O)[C@@H](N(C)C)[C@@H]3[C@@H](O)[C@@H]21	.	19*	.	.
NC(=O)c1sc2nc3c(c(-c4cccnc4)c2c1N)CCC3	.	-2	.	.
Cc1nc(N2CCOCC2)nc(N2CCCC2)c1[N+](=O)[O-]	0	4	53*	-5
CC(=O)c1cc(NC(=O)c2ccccc2)c(=O)oc1C	0	4	-65	-5
C[C@@H]1CN([C@H](C)CO)C(=O)c2cc(NC(=O)Cc3ccccc3)ccc2O[C@@H](C)CCCCO[C@H]1CN(C)Cc1ccc(C(F)(F)F)cc1	0	.	-12	.
O=C(Cc1cccnc1)N1CC2(C1)[C@H](c1ccccc1)[C@H](CO)N2C(=O)C1CCCCC1	5	.	-12	.
Cc1c(C(=O)NCCC#N)sc(=O)n1Cc1ccc(F)cc1	0	-2	-1	-1
COc1ccc(C(=O)c2ccc(OC)c(OC)c2)cc1OC	.	0	.	-4
CN(C)C(=O)c1cccc(-c2ccc3c(c2)[C@@H]2[C@@H](CCN2S(=O)(=O)c2ccccc2)[C@@H](CO)N3)c1	0	.	-3	.
COc1cc2c(cc1OC)CN(C(=O)CNS(=O)(=O)c1ccc(C)c(C)c1)CC2	0	1	55*	-7
C[C@@H]1CN([C@@H](C)CO)C(=O)c2cc(C#CCc3ccccc3)cnc2O[C@@H]1CN(C)Cc1cccnc1	-1	.	-11	.
COc1cccc(-c2cc(C(=O)Nc3cc(C)on3)no2)c1	.	-1	73*	-5
O=C(Nc1ccccc1N1CCOCC1)C1=NN(c2ccccc2)C(=O)CC1	0	1	50*	-7
CS(=O)(=O)c1cnc(-c2ccccc2)nc1Oc1ccc(Cl)cc1	.	2	.	-5
COc1ccc(-c2cnc(N)nc2-c2ccc(OC)cc2)cc1	0	2	52*	-14
Cc1cc(NC(=O)COC(=O)c2oc3c(ccc4ccccc43)c2C)no1	0	0	43*	-14
CSC1=NSC2=NC(=O)/C(=C/c3coc4ccccc4c3=O)C(=N)N12	0	0	.	-17
CCN(CC)C(=O)Cn1cc(C(=O)C(=O)N2CCN(Cc3ccccc3)CC2)c2ccccc21	0	3	60*	-2
CS(=O)(=O)c1ccc2nc(NC(=O)Nc3ccc(Cl)c(Cl)c3)sc2c1	0	0	260*	-3
C[C@@H]1CN([C@@H](C)CO)C(=O)c2cc(NS(=O)(=O)c3ccccc3)ccc2O[C@H]1CN(C)C	0	.	21	.
COc1ccc([C@H]2CC(=O)C=C(c3ccc(C(=O)O)cc3)C2)cc1OC	0	1	91*	-5
O=c1[nH]c2ccccc2nc1/C=C/c1ccc(F)cc1	0	6	-14	-104
COc1ccc(CN2C[C@H](C)[C@@H](OC)CN(C)C(=O)c3cc(NC(=O)c4nc5ccccc5s4)ccc3OC[C@H]2C)cc1	-1	.	-15	.
SMILES	Xi reactivation	FXN GAA850 act	GSIS activator	CaV13 FRET inh
COc1ccc2[nH]c(=O)cc(C(=O)O)c2c1	0	0	16	-3
O=C(C[C@@H]1C[C@H]2c3cc(NC(=O)Nc4ccccc4F)ccc3O[C@H]2[C@@H](CO)O1)NCc1ccc(Oc2ccccc2)cc1	0	.	-4	.
CSC1=NSC2=NC(=O)/C(=C/c3coc4ccc(O)cc4c3=O)C(=N)N12	0	-2	-4	126*
CCCOP(=O)(c1ccc(N(C)C)cc1)C(O)c1c(Cl)cccc1Cl (configuration not stated)	0	4	-13	-4
CCOC(=O)c1c(N)c(C#N)c2n1CCCC2	.	2	71*	.
CC(=O)N1[C@@H](CO)[C@@H]2c3ccccc3N(S(=O)(=O)c3cccc(C)c3)C[C@@H]21	1	.	2	.
O=C(C[C@@H]1C=C[C@H](NC(=O)CC2CC2)[C@H](CO)O1)NCc1ccc(-c2ccccc2)cc1	0	.	-5	.
CCCNC(=O)C1(C)CCN(C(=O)c2cccc(OC(F)(F)F)c2)C1 (configuration not stated)	0	1	18	-5
CO[C@@H]1CN(C)C(=O)c2cc(NC(C)=O)ccc2OC[C@H](C)N(C(=O)c2ccccn2)C[C@H]1C	0	.	1	.
CC(=NNc1nc2ccccc2o1)c1ncccn1	0	-15	-7	-7
O=C(c1cccs1)N(Cc1ccccn1)Cc1ccco1	.	1	73*	-5
Cc1ccc(NC(=O)c2cc(-n3cnnc3)ccc2Cl)cc1	.	0	.	-7
CC(C)(C)c1ccc(OCC(=O)Nc2ccc(-c3nc4cccnc4o3)cc2)cc1	.	-1	106*	.
OCCNc1nc(-c2ccccc2)c2cc(Br)ccc2n1	0	3	59*	-1
CN1C(=O)c2cc(NC(=O)c3cccs3)ccc2OC[C@@H]2O[C@H](CC(=O)N3CCCCC3)CC[C@@H]21	0	.	-4	.
CC(C)NC(=O)N(C)C[C@H]1Oc2ccc(NC(=O)CCCN(C)C)cc2C(=O)N([C@H](C)CO)C[C@@H]1C	0	.	14	.
COc1ccc(-c2nnc3sc(-c4ccco4)nn23)cc1OC	.	3	59*	-5
COc1ccc(C[C@H]2CN3C(=NC[C@@H]3Cc3ccccc3)N2CCNC(=O)CCC2CCCCC2)cc1	0	-7	155*	65*
Cc1ccc(-n2nnnc2SCC(=O)Nc2ncc(Cc3ccccc3Cl)s2)cc1	.	-1	156*	-9
Cc1ccc2c(c1)C=CC(C#N)N2C(=O)c1ccccc1 (configuration not stated)	2	-5	50*	-3
Cc1cnc(C(=O)OC(C)C(=O)NCc2ccccc2)cn1 (configuration not stated)	0	2	59*	-7
Clc1ccc(OCCn2ccnc2)c(Cl)c1	.	1	49*	-5
O=C(OCc1c(-c2ccccc2)ncc2ccccc12)c1ccc(Br)cc1	0	0	24	-6
Cc1c(Nc2c3ccccc3nc3ccccc23)c(=O)n(-c2ccccc2)n1C	0	4	1	165*
Cc1cccc(NC(=O)CSc2ccc(-c3ccc4c(c3)OCO4)nn2)c1C	.	0	94*	-9
CSc1ccc(/C=N/Nc2cccc(C(=O)O)c2)cc1	.	9.1*	.	.
C[C@@H]1CN([C@@H](C)CO)C(=O)c2cccc(NS(=O)(=O)c3ccc(F)cc3)c2O[C@H]1CN(C)C	0	.	15	.
O=C(NCCN1CCCC1)[C@@H]1[C@@H](CO)[C@@H]2Cn3c(cccc3=O)[C@H]1N2C(=O)NC1CCCC1	0	.	5	.
C[C@@H]1O[C@H](C2CCCC2)CC2=C1C(=O)OC(C)(C)O2	0	.	60*	-5

Source: PubChem
